Pf Dd2 growth: inhibitors of Plasmodium falciparum Dd2 growth. activity change, % at 10 µM. actives 2.3% (n = 94,000). AID 1159554. P. falciparum Dd2 growth, SYBR Green, 72 h; stronger effect = lower value; in the data active = activity change below about -80%
Tcruzi prolif: T. cruzi proliferation inhibition; T. cruzi beta-gal in NIH3T3, GalScreen luminescence, 90 h; inhibition, % at 8.34 µM; actives 5.9% (n = 77,000); AID 624255;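 active = mean inhibition above about 93%, with at least 55% of replicates each passing it, limit read from the data, passing the limit was not always enough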
GASC1 inh: blocks human GASC-1 (KDM4C) demethylase activity; Q9H3R0; GST-KDM4C 2-372, H3K9me3 peptide, LANCE TR-FRET; inhibition, % at 12.5 µM; actives 0.15% (n = 96,000); AID 720574;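 active = mean replicate inhibition above about 25%, with at least 55% of replicates also reaching it, limit read from the data, passing the limit was not always enough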
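reagent = H3K9me3 peptide substrate, Fe(II), 2-oxoglutarate | system = GST-tagged GASC-1 (JMJD2C) catalytic fragment, aa 2-372 | amount = enzyme final amount 10 nM | read-out = Fall in 671/618 emission ratio as inhibition | medium = HEPES buffer, pH 7.5, plus ascorbate | schedule = 30 min reaction, 60 min detection, RT | measured by = LANCE TR-FRET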
IDH1 R132H inh: IDH1 R132H (human) inhibition; O75874; IDH1 R132H reductase, diaphorase/resazurin fluorescence, 60 min; inhibition, % at 10 µM; actives 0.18% (n = 70,000); in the data active = inhibition above about 34%;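 note: 0% = DMSO and 100% = no enzyme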
Target sequence (O75874 whole entry R132H): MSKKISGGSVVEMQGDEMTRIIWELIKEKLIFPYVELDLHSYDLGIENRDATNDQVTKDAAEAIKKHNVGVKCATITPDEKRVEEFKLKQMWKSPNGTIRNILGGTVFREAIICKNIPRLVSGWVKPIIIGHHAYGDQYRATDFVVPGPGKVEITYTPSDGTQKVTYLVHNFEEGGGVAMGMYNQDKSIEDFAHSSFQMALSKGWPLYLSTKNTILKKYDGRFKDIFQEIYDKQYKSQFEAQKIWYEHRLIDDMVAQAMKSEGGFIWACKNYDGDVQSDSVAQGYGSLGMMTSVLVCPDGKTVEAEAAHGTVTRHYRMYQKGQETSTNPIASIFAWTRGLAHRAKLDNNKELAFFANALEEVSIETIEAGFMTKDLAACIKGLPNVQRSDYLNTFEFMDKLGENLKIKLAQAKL
* = called active by the depositor; . = no result shown. Sampled rows, rich in hits. Any-hit rate of the full collection: about 5.9%.

SMILES	Pf Dd2 growth	Tcruzi prolif	GASC1 inh	IDH1 R132H inh
O=C(CCN1C(=O)C2C3c4ccccc4C(c4ccccc43)C2C1=O)Oc1ccccc1[N+](=O)[O-] (configuration not stated)	.	.	.	0.0
C[C@H]1CN([C@@H](C)CO)S(=O)(=O)c2ccc(-c3cncnc3)cc2O[C@@H]1CN(C)C(=O)C1CCCCC1	-28.2	.	35.1*	.
CCOc1ccc(C(Nc2cccc(C)n2)c2ccc3ccc(C)nc3c2O)cc1 (configuration not stated)	.	.	.	-0.2
C[C@@H]1CN([C@H](C)CO)C(=O)c2cc(NC(=O)Nc3ccc(F)cc3)ccc2O[C@@H](C)CCCCO[C@H]1CN(C)Cc1ccc(C(F)(F)F)cc1	-82.2*	93.8	-2.1	.
C[C@@H]1CN([C@@H](C)CO)C(=O)c2cc(NS(=O)(=O)c3cccs3)ccc2O[C@@H](C)CCCCO[C@@H]1CN(C)C(=O)Nc1ccc(C(F)(F)F)cc1	-82.2*	.	-1.4	0.4
COCCNC(=O)c1ccccc1NC(=O)Nc1ccc(Cl)cc1	.	.	.	0.0
Cc1ccnc(NS(=O)(=O)c2ccc(NC(=O)c3cccs3)cc2)n1	.	.	.	-0.2
C[C@@H]1CN([C@@H](C)CO)C(=O)c2cc(NC(=O)Nc3ccc(F)cc3)ccc2O[C@@H]1CN(C)Cc1ccc(C(=O)Nc2ccccc2N)cc1	-83.6*	.	0.0	-0.4
C[C@@H]1CN([C@@H](C)CO)C(=O)c2cc(NS(=O)(=O)c3ccccc3)ccc2O[C@H]1CN(C)Cc1ccc(C(=O)Nc2ccccc2N)cc1	-83.1*	.	0.2	-0.3
CCc1cccc(-n2c(-c3ccco3)nc3c(cnn3-c3ccccc3Cl)c2=O)c1	.	.	.	46.3*
C[C@@H]1CN([C@H](C)CO)C(=O)c2cccc(NC(=O)Nc3ccc4c(c3)OCO4)c2O[C@@H]1CN(C)Cc1ccc(C(=O)Nc2ccccc2N)cc1	-91.5*	109.6	-1.2	.
COc1ccccc1S(=O)(=O)N(C)C[C@@H]1Oc2cc(C#CCC3CCCC3)ccc2S(=O)(=O)N([C@H](C)CO)C[C@@H]1C	-45.0	.	0.4	-0.1
CN1c2ccc(-c3ccccc3F)cc2[C@H]2[C@H](CCN2C(=O)Cc2ccccn2)[C@@H]1CO	-15.8	87.7	3.4	.
C[C@@H]1CN([C@@H](C)CO)C(=O)c2c(c3ccccc3n2C)-c2ccccc2CO[C@@H]1CN(C)C(=O)c1cc(Cl)cc(Cl)c1	-87.4*	.	-4.0	.
C[C@H]1CN([C@@H](C)CO)C(=O)c2cccc(NC(=O)c3nc4ccccc4s3)c2O[C@H]1CN(C)Cc1ccc(C(=O)Nc2ccccc2N)cc1	-91.2*	97.2*	-1.2	.
C[C@@H]1CN([C@H](C)CO)C(=O)c2cc(NC(=O)Nc3ccc4c(c3)OCO4)ccc2O[C@@H](C)CCCCO[C@@H]1CN(C)S(=O)(=O)c1ccc(Cl)cc1	-87.8*	50.6	0.8	-0.2
O=C(C[C@@H]1C[C@@H]2c3cc(NC(=O)Nc4ccc(C(F)(F)F)cc4)ccc3O[C@@H]2[C@H](CO)O1)NCc1ccc2c(c1)OCO2	0.3	44.6	-3.1	-0.2
Cn1c(SCC(=O)Nc2ccccc2-c2ccccc2)nnc1-c1ccccn1	.	.	.	-0.1
CC(=O)c1ccc(NC(=O)Cn2cnc3ccccc3c2=O)cc1	.	.	.	0.0
Cn1cnc(S(=O)(=O)N2CCCCN3[C@H](C2)[C@@H](c2ccc(C#CC4CCCC4)cc2)[C@@H]3CO)c1	-34.2	76.5	-0.2	.
O=C([C@H]1N[C@H]2c3ccc(C4=CCCCC4)c(=O)n3C[C@H]2[C@@H]1CO)N1CCC(Cc2ccccc2)CC1	.	32.9	-2.2	.
C[C@@H]1CCCCO[C@H](CN(C)Cc2ccc(C(F)(F)F)cc2)[C@H](C)CN([C@H](C)CO)C(=O)c2cc(NC(=O)CCCN(C)C)ccc2O1	-87.0*	79.5	4.5	.
Cc1ccc(-c2nn(C)c(=O)c3ccccc23)cc1CNC(=O)CN1C(=O)c2ccccc2C1=O	.	.	.	0.4
Cc1ccc(S(=O)(=O)N(C)C[C@H]2OCCCC[C@H](C)Oc3ccc(NC(=O)Nc4cccc5ccccc45)cc3C(=O)N([C@@H](C)CO)C[C@H]2C)cc1	-82.0*	.	.	.
CO[C@H]1CN(C)C(=O)c2cc(NC(=O)Nc3ccc(C(F)(F)F)cc3)ccc2OC[C@H](C)NC[C@H]1C	-87.9*	-15.8	0.2	-0.1
SMILES	Pf Dd2 growth	Tcruzi prolif	GASC1 inh	IDH1 R132H inh
CC1(C)COC(CCC/C=N/NC(=O)c2ccccn2)OC1	.	.	.	2.2
CCCC(=O)N1CC2(C1)CN(Cc1ccncc1)[C@H](CO)c1[nH]c3cc(OC)ccc3c12	-58.8	.	1.6	.
C[C@@H]1CCCCO[C@@H](CN(C)C(=O)C2CCCCC2)[C@H](C)CN([C@@H](C)CO)C(=O)c2cc(NS(=O)(=O)c3cccs3)ccc2O1	-8.6	17.3	-0.7	1.6
C[C@@H]1CCCCO[C@@H](CN(C)Cc2ccc(C(=O)Nc3ccccc3N)cc2)[C@@H](C)CN([C@H](C)CO)C(=O)c2cc(NC(=O)Nc3ccc(F)cc3)ccc2O1	-87.1*	.	-0.3	.
CCOc1ccc(NC(=O)N(Cc2cn(C)c3ccccc23)C2CCCCC2)cc1	.	.	.	-0.4
C[C@H](CO)N1C[C@H](C)[C@H](CN(C)C(=O)c2ccc3c(c2)OCO3)Oc2cc(-c3ccccc3)ccc2S1(=O)=O	-27.2	.	-1.3	0.2

Screens as filed in PubChem.
